The entries come from a sample that favours hits as a whole.
ABCG2 block = blocks JC-1 efflux by human ABCG2 transporter. Q9UNQ0. IgMXP3 cells, flow cytometry. inhibition, % at 6.6 µM. hit rate 0.1% among 190,000;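 active = inhibition above 80%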;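 also: 0% = DMSO and 100% = nicardipine control wells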
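Test system: IgMXP3 (ABCG2) plus far-red-tagged CCRF-Adr (ABCB1) cells. Reagent: JC-1 dye as substrate. Timing: 10 min exposure at 25 °C with rotation, no wash. Measured by: flow cytometric JC-1 green MFI at 530 nm. Read-out: percent efflux inhibition, scaled nicardipine 100% to DMSO 0%. Control set: nicardipine and DMSO wells.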
Avidin fluor = avidin bead compound fluorescence profile | fluorescence (KMESF) at 10 µM | hit rate 0.38% among 220,000 | Avidin beads, compound fluorescence 488/530 nm, flow cytometry; hits give high values; in the data active = fluorescence above about 47
PKD1 kinase inh = blocks activity of human protein kinase D1; Q15139; PKD1 kinase fluorescence polarization assay; inhibition, % (no concentration beside the values); hit rate 0.056% among 200,000
ABCB1 block = blocks JC-1 efflux by human ABCB1 transporter; inhibition, % at 6.6 µM; hit rate 0.067% among 190,000; P08183; CCRF-Adr cells, flow cytometry; in the data active = inhibition above about 40%;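 also: 0% = vehicle and 100% = reference inhibitor; higher value means more JC-1 retained so stronger ABCB1 efflux block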
Target sequence (P08183 whole entry, looked up): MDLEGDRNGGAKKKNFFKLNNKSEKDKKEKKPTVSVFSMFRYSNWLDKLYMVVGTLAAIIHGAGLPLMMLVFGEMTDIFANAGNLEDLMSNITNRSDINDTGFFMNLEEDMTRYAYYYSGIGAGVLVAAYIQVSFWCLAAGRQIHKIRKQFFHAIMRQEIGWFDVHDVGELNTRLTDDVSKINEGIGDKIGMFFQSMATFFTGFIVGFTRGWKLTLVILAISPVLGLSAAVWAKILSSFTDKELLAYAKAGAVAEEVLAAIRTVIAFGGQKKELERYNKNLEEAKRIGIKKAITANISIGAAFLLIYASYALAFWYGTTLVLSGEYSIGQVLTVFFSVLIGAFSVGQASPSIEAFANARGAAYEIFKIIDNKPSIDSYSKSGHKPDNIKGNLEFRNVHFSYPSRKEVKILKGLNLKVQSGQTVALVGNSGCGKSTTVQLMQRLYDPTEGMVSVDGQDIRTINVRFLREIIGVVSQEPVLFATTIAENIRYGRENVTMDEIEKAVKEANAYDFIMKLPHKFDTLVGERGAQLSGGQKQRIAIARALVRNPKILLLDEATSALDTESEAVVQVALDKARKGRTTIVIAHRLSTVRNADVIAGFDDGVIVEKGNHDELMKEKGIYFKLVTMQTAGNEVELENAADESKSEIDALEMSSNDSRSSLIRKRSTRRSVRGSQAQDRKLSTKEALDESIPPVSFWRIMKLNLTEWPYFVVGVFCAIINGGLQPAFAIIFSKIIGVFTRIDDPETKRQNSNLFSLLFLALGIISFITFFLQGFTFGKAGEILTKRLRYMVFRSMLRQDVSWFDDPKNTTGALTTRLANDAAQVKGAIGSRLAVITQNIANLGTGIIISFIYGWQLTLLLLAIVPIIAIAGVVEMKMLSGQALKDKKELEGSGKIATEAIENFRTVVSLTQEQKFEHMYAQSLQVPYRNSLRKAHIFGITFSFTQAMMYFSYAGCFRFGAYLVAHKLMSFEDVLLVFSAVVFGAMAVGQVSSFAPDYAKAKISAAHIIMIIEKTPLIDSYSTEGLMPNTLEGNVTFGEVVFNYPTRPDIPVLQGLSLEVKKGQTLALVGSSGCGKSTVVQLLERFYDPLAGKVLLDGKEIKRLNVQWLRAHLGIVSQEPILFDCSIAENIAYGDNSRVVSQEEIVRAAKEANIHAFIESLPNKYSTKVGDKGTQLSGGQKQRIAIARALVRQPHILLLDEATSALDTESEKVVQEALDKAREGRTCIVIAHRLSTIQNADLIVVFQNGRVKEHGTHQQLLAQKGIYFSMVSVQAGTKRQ
GSH fluor = GSH bead compound fluorescence profile; GSH beads flow cytometry, compound fluorescence 488/530 nm; hits give high values; fluorescence (KMESF) at 10 µM; hit rate 0.25% among 190,000; AID 1776; in the data active = fluorescence above about 89;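 also: glutathione beads carrying GST-tagged Bcl family fusion proteins plus one bare bead set; values are compound well signal with DMSO vehicle wells as background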
L major viab = Leishmania major promastigote growth inhibition | inhibition, % at 10 µM | hit rate 9% among 200,000 | Leishmania major promastigotes, resazurin fluorescence viability;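 also: promastigotes grown with compound for 44 hours at 28 °C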
An asterisk follows results filed as active; · = no result shown. Rule as the data show it, unless noted: active = inhibition above about 50%; inactive = the rest.

SMILES	ABCG2 block	Avidin fluor	PKD1 kinase inh	ABCB1 block	GSH fluor	L major viab
CC(C)N1C/C(=C/c2cccnc2)C(=O)/C(=C/c2cccnc2)C1	3.0	3	5.0	0.3	10	100.4*
CCOC(=O)C1(Cc2ccccc2C(F)(F)F)CCN(C2CCCC2)CC1	2.2	13	12.7	0.5	12	79.8*
CC(C)(C)c1ccc(/C=N/NC(=S)Nc2cccnc2)cc1	10.8	12	-6.0	0.9	17	16.6
O=C(c1ccc2c(c1)OCO2)N1CCN(c2ccc(C(F)(F)F)cn2)CC1	-6.8	9	-7.1	0.4	7	76.3*
CN(Cc1cnn(C)c1)C(=O)c1ccc(OC2CCN(CCc3ccccc3)CC2)cc1	-0.2	12	-0.4	0.1	15	-5.3
CCc1ccccc1NC(=O)CN1CCC(NC(=O)COC)CC1	3.6	10	-11.7	0.7	35	-1.6
O=C1N(Cc2cccnc2)C[C@@H]2C[C@@H](c3cccc(Oc4ccccc4)c3)N3CCC[C@@]123	·	3	·	·	·	·
CCOc1ccc2[nH]c(=O)c(CN(CCO)C(c3nnnn3C3CCCCC3)C(C)C)cc2c1 (configuration not stated)	2.4	27	-4.1	0.2	12	68.6*
Cc1ccc2cc(CN(CCN(C)C)C(=S)Nc3ccccc3)c(=O)[nH]c2c1C	0.9	10	-2.6	0.6	24	12.8
CC(C)On1c(SCC(=O)N(C)C)nc2ccccc2c1=O	·	8	·	·	·	·
NNC(=O)c1cc2ccccc2cc1O	-4.9	18	4.5	-0.8	17	63.8*
COC(=O)c1ccc2c(=O)n(-c3ccc(OC)cc3)c(=S)[nH]c2c1	2.6	5	-2.8	0.2	14	-5.2
CC1(C)CC(N2CCN(Cc3ccccc3)CC2)=CC(=[N+]2CCCCC2)C1	·	11	·	·	·	·
N#C/C(=C\c1cccc(NC(=O)c2ccccc2Cl)c1)C(=O)NCCc1ccccc1	49.5	19	4.0	0.5	9	98.9*
COc1cc(/C=C2/C(=N)N3C=CSC3=NC2=O)ccc1OCCCOc1cc(C)ccc1C	-1.9	9	-4.4	-0.6	9	2.4
COc1ccc(C2=CSC3=NNC4(CCCCC4)NN23)cc1	-0.4	19	-3.5	-0.7	9	67.5*
Cc1[nH]c2ccccc2c1C(=O)CN1CCN(C/C=C/c2ccccc2)CC1	6.5	26	-1.5	1.5	9	83.4*
Cc1ccc(CSCC(=O)Nc2c(C)n(C)n(-c3ccccc3)c2=O)cc1	2.7	15	5.8	0.3	7	61.5*
CCOc1ccccc1CN1CCN(S(C)(=O)=O)CC1	0.5	4	-6.3	0.2	28	82.1*
COc1cc(OC)c(C(=O)OCC(=O)NCCc2ccccc2)cc1OC	10.6	11	-9.2	0.5	15	-3.0
O=C(CCCSc1ccccc1)Nc1nc(-c2ccccn2)cs1	-0.2	11	-0.5	-0.2	6	100.3*
N#CC1=C(N)Oc2c(ccc3ccccc23)C1c1ccsc1 (configuration not stated)	4.1	5	0.5	0.3	20	1.1
O=C(COC(=O)C12CC3CC(CC(O)(C3)C1)C2)N1CCN(S(=O)(=O)c2ccc(Cl)cc2)CC1	23.6	28	-9.4	-0.2	22	-1.1
O=C(Nc1ccc(NC(=S)NC(=O)C(c2ccccc2)c2ccccc2)cc1)c1ccccc1	·	·	-3.6	·	·	98.3*
O=S(=O)(CS(=O)(=O)c1ccc(Cl)cc1)c1ccc(Cl)cc1	·	6	·	·	·	·
SMILES	ABCG2 block	Avidin fluor	PKD1 kinase inh	ABCB1 block	GSH fluor	L major viab
CCOC(=O)c1cc(C#N)c(Nc2ccc(C)cc2)nc1C(F)(F)F	·	8	·	·	·	·
Cc1cc(SCc2ccccc2)nc(=O)[nH]1	-1.6	13	8.7	0.5	30	-6.7
S=C(Nc1ccccc1Cl)N(CCCN1CCOCC1)Cc1ccco1	4.9	7	-13.8	-0.2	9	85.0*
Cc1ccc(S(=O)(=O)N(C(=O)c2ccco2)c2cc3sc(=O)oc3c3ccccc23)cc1	-2.9	8	4.8	0.0	5	97.7*
CC(C)c1csc(CN2CCN(Cc3ccc(F)cc3)C(CCO)C2)n1 (configuration not stated)	-0.2	8	-2.2	-0.4	10	80.9*
O=C(O)C1CCCCC1C(=O)NCc1ccccn1 (configuration not stated)	5.9	9	5.6	1.2	16	-3.9
COc1ccc2cc(C(c3nnnn3C(C)(C)C)N3CCSCC3)c(=O)[nH]c2c1 (configuration not stated)	3.0	5	-14.3	0.9	68	-6.0
COc1cc(NCc2ccccc2O)c2ncccc2c1	·	9	·	·	·	·
CCOC(=O)c1cc2c(C)n(-c3ccc(C)cc3)c(C)c2ccc1=O	-4.7	14	4.4	-4.1	30	-0.8
COc1cc(/C=N\Nc2ccc([N+](=O)[O-])cc2)ccc1OCC(=O)Nc1ccc(C)c(C)c1	0.5	61*	6.0	1.6	13	-5.8
FC(F)(F)c1ccc(N2CCN(Cc3ccc4c(c3)OCO4)CC2)nc1	-2.7	30	-7.7	-8.1	12	-0.3
Cc1cc(/C=N/n2cnnc2)c(C)n1-c1ccc(OCc2ccc(Cl)cc2Cl)cc1	11.4	20	4.0	1.7	35	97.6*
CCOC(=O)c1c(NC(NC(=O)C(C)C)C(Cl)(Cl)Cl)sc2c1CCC2 (configuration not stated)	-1.2	13	0.9	0.3	25	86.0*
COc1ccc(NC(=O)Nc2cc(C)ccc2OC(F)F)c(OC)c1	0.6	·	-2.6	0.0	33	67.3*
O=C(Cc1ccc(Cl)cc1)NNS(=O)(=O)c1ccc([N+](=O)[O-])cc1	6.8	44	2.7	0.9	7	68.3*
CC1(C)CC(=O)C2=C(C1)OC(N)=C(C#N)C2c1cc2c(cc1[N+](=O)[O-])OCO2 (configuration not stated)	-2.0	13	-4.6	·	8	65.3*
CCCn1c(NCc2ccccc2NS(=O)(=O)c2ccc(C)cc2)nc2ccccc21	0.3	16	-7.6	·	10	95.7*
Cc1cccc(C(C)C)c1-n1nnnc1-c1ccccc1	1.9	35	-10.6	0.2	22	23.3
O=C(CSc1nnc(NC(=O)c2ccccc2Cl)s1)Nc1ccc2c(c1)oc1ccccc12	-4.2	13	-5.6	-0.8	8	49.9
O=C(CCl)Nc1nc(-c2ccco2)c(-c2ccco2)s1	8.0	12	-5.9	-1.1	2	69.0*
COc1cccc(CNC(=O)CCC2CCCN(c3cc(C)nc(N4CCCC4)n3)C2)c1 (configuration not stated)	0.8	3	2.1	0.1	9	5.3
CCOc1cc(/C=N/NC(=O)c2nn(C)cc2Br)ccc1OCc1ccccc1Cl	1.0	4	1.4	0.4	10	71.6*
CN(C)C(=O)COC(=O)[C@H](Cc1ccccc1)NC(=O)c1ccco1	0.8	53*	7.9	0.3	18	-1.0
